Screening data deposited in PubChem by The Scripps Research Institute Molecular Screening Center.
An excerpt weighted towards active compounds, which were near 1.9% of everything screened.
CHRM4 agonist: agonists of human muscarinic M4 receptor (CHRM4). hit rate 0.14% among 360,000. activation, % at 3 µM. CHO-K1 hM4/Gqi5, Fluo-8 calcium fluorescence; vehicle 0%, full acetylcholine response 100%. AID 624127. P08173;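 active = activation above the run mean over all test wells plus 3 SD, cut at about 32% in these data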;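 also: peak over basal fluorescence ratio per well then scaled between controls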
M5 antag: CHRM5 antagonism in calcium assay; P08912; CHO-hM5 cells, Fluo-8 calcium fluorescence, ACh EC80; inhibition, % at 3 µM; hit rate 0.59% among 360,000;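 active = inhibition above a per-plate cutoff, the mean of that plate's test compounds plus 3 SD, cut at about 27% in these data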
Target sequence (P08912 whole entry, looked up): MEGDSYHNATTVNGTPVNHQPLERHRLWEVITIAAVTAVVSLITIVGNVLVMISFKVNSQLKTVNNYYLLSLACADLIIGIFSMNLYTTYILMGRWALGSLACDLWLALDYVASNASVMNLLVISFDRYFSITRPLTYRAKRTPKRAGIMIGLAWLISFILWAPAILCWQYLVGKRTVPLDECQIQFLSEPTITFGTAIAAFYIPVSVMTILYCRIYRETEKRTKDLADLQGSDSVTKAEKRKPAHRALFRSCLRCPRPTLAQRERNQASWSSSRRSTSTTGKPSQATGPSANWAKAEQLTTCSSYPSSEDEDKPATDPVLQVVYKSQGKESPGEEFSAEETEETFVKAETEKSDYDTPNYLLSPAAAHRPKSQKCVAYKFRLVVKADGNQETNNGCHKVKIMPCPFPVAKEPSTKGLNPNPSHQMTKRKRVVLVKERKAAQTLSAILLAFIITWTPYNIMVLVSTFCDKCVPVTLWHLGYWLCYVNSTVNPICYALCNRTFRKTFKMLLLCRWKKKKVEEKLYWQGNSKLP
CHRM5 PAM: positive allosteric modulators of human muscarinic M5 receptor; CHO-K1 hM5, Fluo-8 calcium, ACh EC20 PAM; 0% = ACh EC20, 100% = ACh EC100; activation, % at 3 µM; hit rate 0.3% among 360,000;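 active = activation above the run cutoff, the mean activation of all test compounds plus 3 SD, cut at about 18% in these data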
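System: CHO-K1 cell line with stable human muscarinic M5 receptor expression | Also added: EC20 acetylcholine as agonist stimulus | Compound: One concentration, 3 µM final (nominal) | Timing: Fluo-8 loading 80 min at 37 °C plus 30 min room temperature | Measured by: Fluo-8 calcium dye fluorescence, kinetic read | Read-out basis: % activation, ACh-normalized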
M4 antag: antagonists of human muscarinic M4 receptor (CHRM4); CHO-hM4 cells, ACh EC80, Fluo-8 calcium fluorescence; inhibition, % at 3 µM; hit rate 0.73% among 360,000; AID 624125;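 active = inhibition above its plate's cutoff, the mean inhibition of sample wells plus 3 SD, cut at about 27% in these data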
CHRM4 PAM: CHRM4 positive allosteric modulation; hit rate 0.4% among 360,000; activation, % at 3 µM; CHO-K1 hM4/Gqi5, Fluo-8 calcium fluorescence, ACh EC20; 0% = ACh EC20, 100% = maximal ACh; AID 624126;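 active = activation above its plate's cutoff, the mean activation of sample wells plus 3 SD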
M5 ag: CHRM5 agonism in calcium assay. hit rate 0.19% among 360,000. P08912. activation, % at 3 µM. CHO-K1 hM5 cells, Fluo-8 calcium fluorescence; 0% DMSO wells, 100% maximal acetylcholine response;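 active = activation above the run's mean over test compounds plus 3 SD, cut at about 23% in these data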;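 also: signal is peak over basal fluorescence ratio across the kinetic read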
Numbers stand for hits; – = inactive.

SMILES	CHRM4 agonist	M5 antag	CHRM5 PAM	M4 antag	CHRM4 PAM	M5 ag
Cc1ccc(C(C)(C)C)c(OCCN2CCCC2)c1	–	–	–	–	–	–
Cc1sc2ncnc(N3CCN(CCOc4ccc(Cl)cc4)CC3)c2c1C	–	32	–	–	–	–
Cc1cc(C(F)(F)F)c2c(N)c(C(=O)NC3CC3)sc2n1	–	–	–	–	–	–
C/C(N)=C(/C#N)C(=O)COC(=O)c1ccc(C)c(S(=O)(=O)N2CCCCC2)c1	–	–	32.8	–	–	–
CCn1c(C)c(C)c2cc(C(=O)NCCc3ccco3)ccc21	–	–	–	–	18	–
CCSc1nnc(NC(=O)CSc2nncc(=O)n2N)s1	–	–	–	–	–	–
CSc1nc2ccccc2n1Cc1c(Cl)cccc1Cl	–	–	21	–	–	–
COc1cc(OC)cc(C(=O)Nc2ccccc2C(=O)NCc2cccnc2)c1	–	28	–	–	–	–
CC(C)(c1ccc(O)c([N+](=O)[O-])c1)c1ccc(O)c([N+](=O)[O-])c1	–	–	–	–	–	–
C[C@@H]1CCCCO[C@H](CN(C)C(=O)Cc2ccccc2)[C@@H](C)CN([C@H](C)CO)C(=O)c2cc(NC(=O)Nc3ccccc3)ccc2O1	–	–	–	–	–	–
Cc1n[nH]c2ccccc2c1=O	–	–	–	–	–	–
CCn1c(SCc2ccc(Cl)cc2)nc2nc3c(cc2c1=O)CCCC3	–	–	–	–	28	–
CCc1c(-c2ccccc2)ncn1Cc1cccc(-c2ccccc2)c1	–	27	–	–	–	–
COc1ccc(CCNC(=O)C(=O)c2c(C)[nH]c3ccccc23)cc1	–	70.5	–	–	–	–
COc1cccc(N=Nc2ccc(O)c3ncccc23)c1	–	28.4	–	34.1	–	54.3
CC1C(=O)N(Cc2cn(Cc3ccco3)nn2)CCS(=O)(=O)N1Cc1ccc(-c2ccncc2)cc1 (centres undefined)	–	–	–	–	–	–
Cc1ccc(NC(=O)c2sc3nc(C)cc(C)c3c2N)cc1	–	–	–	–	15.6	–
CS(=O)(=O)N1CCN(c2ccc([N+](=O)[O-])c(NCc3cccnc3)c2)CC1	–	–	–	–	–	–
COc1cccc(NC(=S)N(CCN(C)C)C(C)c2ccncc2)c1 (centres undefined)	–	–	–	–	–	–
CCOC(=O)/C=c1\s/c(=C\c2ccc(-c3ccccc3)cc2)c(=O)n1CC(=O)NCc1ccc2c(c1)OCO2	–	–	–	–	–	–
O=C(c1cccnc1)N1CCN(c2ccc(Cl)cc2)CC1	–	–	–	–	30	–
CCC(c1ccccc1)c1noc(CCN(CC)CC)n1 (centres undefined)	–	59	–	59	–	–
O=C(COC(=O)c1cc[n+]([O-])cc1)Nc1ccc([N+](=O)[O-])cc1Cl	–	–	–	–	–	–
C=C1CC2(OC1=O)c1ccccc1CCc1ccccc12	–	–	–	48	–	–
CN(C)S(=O)(=O)c1ccc(-c2csc(N/N=C/c3ccco3)n2)cc1	–	–	–	30	–	–
SMILES	CHRM4 agonist	M5 antag	CHRM5 PAM	M4 antag	CHRM4 PAM	M5 ag
Cc1ccc(Cc2c(-c3ccccc3)nc3cc(C)c(Br)c(C)n23)cc1	–	–	–	–	–	–
CCC1CCCCN1CCCNC(=O)Cn1ncc2c(C)n(Cc3ccccc3Cl)c(C)c2c1=O (centres undefined)	–	–	–	28	–	–
C(=C\c1ccccc1)/CN1CCN(C(c2nnnn2C2CCCC2)C2CC2)CC1 (centres undefined)	–	–	–	–	–	–
C=CCn1c(=O)c(C(=O)Nc2ccccc2C)c(O)c2ccccc21	–	–	26.9	–	–	–
O=[N+]([O-])c1ccc(C=CC=Cc2ccccc2)cc1	–	–	–	–	–	–
COc1ccc2c(CC(=O)NCc3cccs3)coc2c1	–	–	–	–	–	–
Cc1ccc(-n2c(-c3ccco3)n[nH]c2=S)cc1	–	–	–	–	–	–
COc1ccccc1-c1ccc(/C=C2\C=CC(=O)O2)o1	–	27	–	–	–	70
COCCCn1c(SCC(N)=O)nnc1-c1ccccc1	–	–	–	–	–	–
O=C1C2CCCN2C(=O)N1CCN1CCN(c2cccc(C(F)(F)F)c2)CC1 (centres undefined)	–	–	–	–	–	–
CCSc1nc(-c2ccco2)ccc1C#N	–	–	46	–	–	–
CC(=O)NCCNc1nc(NCc2cccs2)nc2ccsc12	–	–	–	–	–	–
CSCc1c(C(=O)Nc2ccccc2N2CCOCC2)oc2ccccc12	–	–	–	–	–	–
O=C(c1ccc2c(=O)n3c(nc2c1)CCCCC3)N1CCN(c2ccccc2)CC1	–	–	–	–	–	–
COc1cc(/C=C2\SC(=S)N(C(C(=O)O)c3ccccc3)C2=O)ccc1O (centres undefined)	40.4	27.1	–	–	–	40.3
Cc1ccc2nc3c(cc2c1)c(C)nn3-c1ccccc1	–	–	–	–	30.8	–
CCc1nc2ccc(C(=O)NCCCn3ccnc3)cn2c1N(C)CCCc1ccccc1	–	–	–	27	–	–
Clc1cccc(C2CCN(Cc3nc(COc4ccccc4)no3)C2)c1 (centres undefined)	–	–	–	–	–	–
C=CS(=O)(=O)N(Cc1ccccc1)[C@H](CO)CC(C)C	–	–	–	–	–	–
Cc1noc(C)c1S(=O)(=O)Nc1ccc2c(c1)C(=O)N([C@H](C)CO)C[C@H](C)[C@@H](CN(C)S(=O)(=O)c1ccc(F)cc1)O2	–	–	–	–	–	–
CC(=O)NC(c1ccc(F)c(F)c1)c1nc(-c2cnn(C)c2)cs1 (centres undefined)	–	–	–	–	–	–
CCC(=O)N1CCc2cc(Br)cc(S(=O)(=O)NCC3CCCO3)c21 (centres undefined)	–	–	–	–	–	–
C/C=C\C=C/C(=O)Nc1cccc(C2=NOC3(C2)C[C@H](C(N)=O)N(C(=O)c2ccc(OC)cc2)C3)c1 (some centres undefined)	–	–	–	–	–	–
